Data on 13 compounds can be found in ChEMBL document CHEMBL5620402, “Development of submicromolar 17β-HSD10 inhibitors and their in vitro and in vivo evaluation” (Eur J Med Chem, 2023).

Data set [1] in a line: Dissociation constant, pKa of compound using buffers of given pH (range from 3.0 to 11.5) by UV-VIS spectrophotometry. The data set is classed as physicochemical. Summed up:
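Compound (10 μL of 1 mg/mL) was put into 490 μL of buffers spanning pH 3.0–11.5 in 0.5-unit steps. UV spectra were scanned at 200–400 nm and 20 °C. pKa was fitted from the sigmoidal absorbance of the dissociated form versus pH.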

Data set [2] deals with T1, 3-hydroxyacyl-CoA dehydrogenase type-2 (Homo sapiens) (UniProt Q99714).
T1 sequence (whole entry): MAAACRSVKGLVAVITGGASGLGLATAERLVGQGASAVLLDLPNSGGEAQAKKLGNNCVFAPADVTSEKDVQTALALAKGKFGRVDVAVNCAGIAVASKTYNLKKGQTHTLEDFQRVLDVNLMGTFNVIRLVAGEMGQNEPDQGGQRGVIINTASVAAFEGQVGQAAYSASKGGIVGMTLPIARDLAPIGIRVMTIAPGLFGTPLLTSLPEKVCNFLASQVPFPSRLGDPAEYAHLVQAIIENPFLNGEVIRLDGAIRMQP
The data set is described as follows: Inhibition of recombinant 17beta-HSD10 (unknown origin) expressed in Escherichia coli BL21 (DE3) assessed as residual activity at 10 uM using acetoacetyl-CoA as substrate by SAAC method relative to control. In a few lines: (§1)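 Recombinant 17β-HSD10 from E. coli BL21(DE3), 0.15 μg, was mixed with 320 μmol/L NADH in Tris-HCl pH 7.4 assay buffer. It was preincubated 5 min at 37 °C with 1 or 10 μM inhibitor or vehicle, then 320 μmol/L acetoacetyl-CoA was added. A340 was followed for 5 min. Residual activity is % of control, triplicate mean ± SD, with t-test versus control.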

Data set [3] can be described thus: Partition coefficient between Water and Octanol, logP of the compound by UHPLC-DAD-MS analysis. The conditions noted are these: pH 7.4.
Data set [4] can be described thus: Aqueous solubility, logS of the compound at pH 7.4 phosphate buffer by nephelometry assay. The data set is classed as physicochemical. In a few lines: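 Nephelometry of compound suspensions in phosphate buffer pH 7.4. Stock was 160 μg/mL, sonicated and auto-diluted over 0–160 μg/mL, with higher stocks (640 μg/mL, 2.54 mg/mL) used if needed. Wells were shaken 30 s and laser-scanned. Solubility was derived by segmental linear regression.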

Data set [5] can be described thus: PBS buffer - Octanol distribution coefficient, logD of the compound at pH 7.4 by UHPLC-DAD-MS analysis. The data set is classed as physicochemical. In a few lines:
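Compound (0.25 mg) was put into 500 μL of a 1:1 water–octanol (logP) or PBS pH 7.4–octanol (logD) mixture. Samples were shaken 30 min and centrifuged 10 min at 10,000 rcf. Each phase was quantified by UHPLC-DAD-MS against calibration lines.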

Data set [6] concerns the target T2, 3-hydroxyacyl-CoA dehydrogenase type-2 (Homo sapiens, UniProt Q99714).
T2 sequence (Q99714 whole entry): T1 sequence (whole entry)
The data set is described as follows: Inhibition of human recombinant 17beta-HSD10 expressed in bacterial expression system assessed as decrease in NADH using acetoacetyl-CoA as substrate. In a few lines:
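Recombinant 17β-HSD10 from E. coli BL21(DE3), 0.15 μg, was mixed with 320 μmol/L NADH in 10 mM Tris-HCl pH 7.4 buffer (150 mM NaCl, 1 mM DTT, 0.001% Tween 20, 0.01% BSA). It was preincubated 5 min at 37 °C with inhibitor, then 320 μmol/L acetoacetyl-CoA was added. A340 was followed for 5 min. IC50 came from non-linear regression of ≥3 independent runs in triplicate; Ki was calculated from IC50 per Cer et al.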

The target of data set [7] is T1, 3-hydroxyacyl-CoA dehydrogenase type-2 (Homo sapiens). The data set is described as follows: Inhibition of recombinant 17beta-HSD10 (unknown origin) expressed in Escherichia coli BL21 (DE3) assessed as residual activity at 1 uM using acetoacetyl-CoA as substrate by SAAC method relative to control. In a few lines:
as §1

One may read the pKa as the pH at which an ionisable group is half protonated. What is called logP is a log measure of how a compound divides between an organic and an aqueous phase. Lower therefore signals a more hydrophilic compound. The logD is lipophilicity at a set pH, counting ionised and neutral species. A low value points to a more hydrophilic compound. The compound `COc1ccc2nc(NC(=O)Nc3ccc(O)c([N+](=O)[O-])c3)sc2c1` registered a pKa in data set [1] of 10.4. For the same compound, the Activity in data set [2] came out at 79.4%. The same compound yielded a logP in data set [3] of 3.47. Moreover, the logS0 in data set [4] was -4.78. For the same compound, in data set [5], the logD came to 3.44.

In general, IC50 refers to the concentration needed to halve the response being measured. `CS(=O)(=O)c1ccc2nc(NC(=O)Nc3ccc(O)c(Cl)c3)sc2c1`: the IC50 in data set [6] turned out to be 900 nM.

Take `COc1ccc2nc(/N=C/c3ccc(O)c(Cl)c3)sc2c1`: the pKa in data set [1] was 11.6. Further, in data set [2], the Activity was 76.6%. Besides, the logP in data set [3] was 3.79. In data set [4], the logS0 is -4.73. In addition, the logD in data set [5] is 3.95.

For the compound `COc1ccc2nc(NCc3ccc(O)c(Cl)c3)sc2c1`, the values for the Activity in data set [7] and in data set [2] were 74.4% and 33.2%, respectively. Moreover, the pKa in data set [1] was 8.4. In data set [3], this compound registered a logP of 4.19. In data set [4], the logS0 was -4.73. This compound showed a logD in data set [5] of 4.17.

Turning to `CCOC(=O)c1ccc2nc(NC(=O)Nc3ccc(O)c(Cl)c3)sc2c1`, the pKa in data set [1] was 9.26. Moreover, the Activity in data set [2] amounted to 58.6%. The compound also showed a logP in data set [3] of 4.58. The same compound returned a logS0 in data set [4] of -4.81. Also, the logD in data set [5] came to 4.64.

With `Oc1ccc(/N=C/c2nc3ccccc3s2)cc1Cl`, the pKa in data set [1] stood at 9.14. Besides, the Activity in data set [2] worked out at 68.7%. This compound yielded a logP in data set [3] of 2.94. The same compound returned a logS0 in data set [4] of -4.68. Also, in data set [5], the pH-dependent lipophilicity (logD) was 2.73.

On to `COc1ccc2nc(NC(=O)Nc3ccc(O)c(Br)c3)sc2c1`, for which the IC50 in data set [6] was found to be 1300 nM.

In data set [1], `Oc1ccc(CNCc2nc3ccccc3s2)cc1Cl` came in with a pKa of 8.79. Moreover, the Activity in data set [2] is 54.1%. This compound also yielded a logP in data set [3] of 4.03. For the same compound, the logS0 in data set [4] was -3.99. Also, the logD in data set [5] worked out at 4.04.

As to `Oc1ccc(CNCc2cc3ccccc3[nH]2)cc1Cl`, the pKa in data set [1] came to 7.6. In data set [2], the Activity came to 73.8%. The log partition coefficient (logP) in data set [3] stood at 2.84. The compound further gave a logS0 in data set [4] of -3.39. In data set [5], this compound gave a logD of 2.73.

For `Oc1ccc(NCc2nc3ccccc3s2)cc1Cl`, the pKa in data set [1] was 9.07. In addition, the Activity in data set [2] was found to be 72.1%. This compound also registered a logP in data set [3] of 3.77. Also, the logS0 in data set [4] was -4.69. Further, the logD in data set [5] turned out to be 3.88.

Take `CN(C)C(=O)c1ccc2nc(NC(=O)Nc3ccc(O)c(Cl)c3)sc2c1`: the figures for the Activity in data set [7] and in data set [2] were 70% and 31%, respectively. Further, the pKa in data set [1] was 9.51. The compound further yielded a logP in data set [3] of 2.94. Besides, in data set [4], the logS0 is listed as -4.81. Besides, the logD in data set [5] was 2.95.

In data set [1], `Oc1ccc(CNCc2nc3ccccc3o2)cc1Cl` returned a pKa of 8.74. In addition, the Activity in data set [2] turned out to be 67.6%. The same compound registered a logP in data set [3] of 3.14. Besides, the logS0 in data set [4] is -3.38. The compound also registered a logD in data set [5] of 3.19.

Consider `CN(C)c1ccc2nc(NC(=O)Nc3ccc(O)c(Cl)c3)sc2c1`, for which the figures for the Activity in data set [7] and in data set [2] were 62.7% and 27%, respectively. Besides, the pKa in data set [1] turned out to be 4.61. Moreover, the logP in data set [3] came to 4.09. The logS0 in data set [4] is -4.08. In data set [5], this compound had a logD of 4.08.
